Values belong to the molecule of their own block, whether it stands above or below them.
Assays:
Nucleic Acid [1] = experiment: Binding site preference is determined as the ratio of AT to GC
[2] = Cytotoxicity against human H460M cancer cell line was determined after 144 hr; type: functional, cell-based; conditions: Cancer cell lines
In short: (§1)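 MTT colorimetric assay. Cells seeded by growth characteristics and preincubated 24 h, then exposed to drug for 1 h or 144 h at 37 °C, 5% CO2. H460M, MKN45 and PC-3 were grown in RPMI 1640 with 10% FCS. HCT116 was grown in D-MEM with 10% FBS and 2 mM glutamine.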

MKN-45 = experiment: Cytotoxicity against human MKN45 cancer cell line was determined after 144 hr; type: functional, cell-based; conditions: MKN-45, 144 h
In short: as §1

LoVo [3] = experiment: Ratio of IC50 against sensitive LoVo cell line and that of doxorubicin resistance LoVo cell line was determined after 1 hr exposure; type: functional, Homo sapiens
LoVo [4] = experiment: Cytotoxicity against doxorubicin resistant LoVo cell line was determined against 144 hrs; type: functional, cell-based; conditions: Homo sapiens
In short: (§2)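 MTT assay on doxorubicin-sensitive LoVo and resistant LoVo/Dx cells, 24 h preincubation, then 1 h or 144 h drug exposure at 37 °C, 5% CO2. IC50 in nM. Resistance index is IC50 on LoVo/Dx divided by IC50 on LoVo.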

Nucleic Acid [5] = experiment: Binding site preference is determined as the ratio of Poly (dA-dT)2 to Poly (dG-dC)2; type: nucleic-acid assay
In short: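 Ethidium displacement fluorometry at pH 7.0 (10 mM Na2HPO4, 10 mM NaH2PO4, 1 mM EDTA) with 1.26 μM ethidium bromide and 1 μM [poly(dA-dT)]2 or [poly(dG-dC)]2, 20 °C. Ex 546 nm, em 595 nm, drug added serially from a DMSO stock. Preference taken from the [AT]/[GC] ratio of C50 values, counted significant only below 0.7 or above 1.3.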

SNB-19 [6] = experiment: Percent growth of CNS SNB-19 cell line was determined at 10e-5 M concentration after 48 hr of exposing; type: functional, Homo sapiens
In short: (§3)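 NCI sulforhodamine B screen. Cells seeded by growth rate, 24 h drug-free, then 48 h exposure to 10^-8, 10^-6 or 10^-5 M. Protein-stain optical density expressed as percent growth relative to untreated control (100%); negative values indicate cell kill.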

HCT-116 = experiment: Cytotoxicity against human HCT116 cancer cell line was determined after 144 hr; type: functional, cell-based; conditions: HCT-116, 144 h
In short: as §1

DU-145 [7] = experiment: Percent growth of prostate DU-145 cell line was determined at 10e-6 M concentration after 48 hr of exposing; type: functional, Homo sapiens
DU-145 [8] = experiment: Percent growth of prostate DU-145 cell line was determined at 10e-8 M concentration after 48 h of exposing; type: functional, Homo sapiens
[9] = Percent growth of melanoma LOX IMV1 cell line was determined at 10e-5 M concentration after 48 hr of exposing; type: functional, Homo sapiens
In short: as §3

[10] = Percent growth of melanoma LOX IMV1 cell line was determined at 10e-6 M concentration after 48 hr of exposing; type: functional, Homo sapiens
In short: as §3

[11] = Percent growth of melanoma LOX IMV1 cell line was determined at 10e-8 M concentration after 48 hr of exposing; type: functional, Homo sapiens
In short: as §3

PC-3 = experiment: Cytotoxicity against human PC3 cancer cell line was determined after 144 hr; type: functional, cell-based; conditions: PC-3, 144 h
In short: as §1

[12] = Cytotoxicity against doxorubicin resistant LoVo cell line was determined against 1 hour; type: cell-based; conditions: Homo sapiens
In short: as §2

LoVo [13] = experiment: Cytotoxicity against human LoVo cancer cell line was determined after 144 hr; type: functional, cell-based
In short: as §2

SNB-19 [14] = experiment: Percent growth of CNS SNB-19 cell line was determined at 10e-6 M concentration after 48 hr of exposing; type: functional, Homo sapiens
In short: as §3

SNB-19 [15] = experiment: Percent growth of CNS SNB-19 cell line was determined at 10e-8 M concentration after 48 hr of exposing; type: functional, Homo sapiens
In short: as §3

786-0 [16] = experiment: Percent growth of renal 786-O cell line was determined at 10e-5 M concentration after 48 hr of exposing; type: functional, Homo sapiens
In short: as §3

786-0 [17] = experiment: Percent growth of renal 786-O cell line was determined at 10e-6 M concentration after 48 h of exposing; type: functional, Homo sapiens
In short: as §3

786-0 [18] = experiment: Percent growth of renal 786-O cell line was determined at 10e-8 M concentration after 48 h of exposing; type: functional, Homo sapiens
In short: as §3

MCF7 [19] = experiment: Percent growth of breast MCF-7 cell line was determined at 10e-6 M concentration after 48 h of exposing; type: functional, Homo sapiens
MCF7 [20] = experiment: Percent growth of breast MCF-7 cell line was determined at 10e-8 M concentration after 48 hr of exposing; type: functional, Homo sapiens
SW-620 [21] = experiment: Percent growth of colon SW-620 cell line was determined at 10e-5 M concentration after 48 hr of exposing; type: functional, Homo sapiens
In short: as §3

SW-620 [22] = experiment: Percent growth of colon SW-620 cell line was determined at 10e-6 M concentration after 48 hr of exposing; type: functional, Homo sapiens
In short: as §3

SW-620 [23] = experiment: Percent growth of colon SW-620 cell line was determined at 10e-8 M concentration after 48 hr of exposing; type: functional, Homo sapiens
In short: as §3

NCI-H460 [24] = experiment: Percent growth of lung NCI-H460 cell line was determined at 10e-5 M concentration after 48 hr of exposing; type: functional, Homo sapiens
In short: as §3

NCI-H460 [25] = experiment: Percent growth of lung NCI-H460 cell line was determined at 10e-6 M concentration after 48 hr of exposing; type: functional, Homo sapiens
In short: as §3

NCI-H460 [26] = experiment: Percent growth of lung NCI-H460 cell line was determined at 10e-8 M concentration after 48 hr of exposing; type: functional, Homo sapiens
In short: as §3

MOLT-4 [27] = experiment: Percent growth of leukemia MOLT-4 cell line was determined at 10e-5 M concentration after 48 hr of exposing; type: functional, Homo sapiens
In short: as §3

MOLT-4 [28] = experiment: Percent growth of leukemia MOLT-4 cell line was determined at 10e-6 M concentration after 48 h of exposing; type: functional, Homo sapiens
In short: as §3

MOLT-4 [29] = experiment: Percent growth of leukemia MOLT-4 cell line was determined at 10e-8 M concentration after 48 hr of exposing; type: functional, Homo sapiens
In short: as §3

OVCAR-4 [30] = experiment: Percent growth of ovarian OVCAR-4 cell line was determined at 10e-5 M concentration after 48 hr of exposing; type: functional, Homo sapiens
In short: as §3

OVCAR-4 [31] = experiment: Percent growth of ovarian OVCAR-4 cell line was determined at 10e-6 M concentration after 48 hr of exposing; type: functional, Homo sapiens
In short: as §3

OVCAR-4 [32] = experiment: Percent growth of ovarian OVCAR-4 cell line was determined at 10e-8 M concentration after 48 hr of exposing; type: functional, Homo sapiens
In short: as §3

DU-145 [33] = experiment: Percent growth of prostate DU-145 cell line was determined at 10e-5 M concentration after 48 hr of exposing; type: functional, Homo sapiens
[34] = Cytotoxicity against human LoVo cancer cell line was determined after 1 hr; type: cell-based
In short: as §2

[35] = Cytotoxicity against human H460M cancer cell line was determined after 1 hr; type: cell-based; conditions: Cancer cell lines
In short: as §1

[36] = Cytotoxicity against human MKN45 cancer cell line was determined after 1 hr; type: cell-based; conditions: Cancer cell lines
In short: as §1

[37] = Cytotoxicity against human HCT116 cancer cell line was determined after 1 hr; type: cell-based; conditions: HCT-116, 1 h
In short: as §1

HT-29 = experiment: Cytotoxicity is determined as the concentration required to inhibit the growth of human colon adenocarcinoma (HT-29) cell line; type: functional, cell-based
MCF7 [38] = experiment: Percent growth of breast MCF-7 cell line was determined at 10e-5 M concentration after 48 hr of exposing; type: functional, Homo sapiens
[39] = Cytotoxicity against human PC3 cancer cell line was determined after 1 hr; type: cell-based; conditions: Cancer cell lines
In short: as §1

Binding site preference (Nucleic Acid [5]): 1.7
Compound: CN(C)CCn1c(=O)c2ccc(NCCCN(C)CCCNc3ccc4c(=O)n(CCN(C)C)c(=O)n5c6ccc(O)cc6c(=O)c3c45)c3c(=O)c4cc(O)ccc4n(c1=O)c23
IC50 [2]: < 0.001 nM | IC50 (MKN-45): < 0.001 nM | Resistance index (LoVo [3]): 8.3 | IC50 (LoVo [4]): 59 nM | Growth (SNB-19 [6]): -17% | IC50 (HCT-116): < 0.001 nM | Growth (DU-145 [7]): -6% | Growth (DU-145 [8]): 32% | Growth [9]: -77% | Growth [10]: -50% | Growth [11]: 20% | IC50 (PC-3): 0.01 nM | IC50 [12]: 810 nM | IC50 (LoVo [13]): 3.9 nM | Growth (SNB-19 [14]): -4% | Growth (SNB-19 [15]): 34% | Growth (786-0 [16]): -52% | Growth (786-0 [17]): 1% | Growth (786-0 [18]): 36% | Growth (MCF7 [19]): -1% | Growth (MCF7 [20]): 16% | Growth (SW-620 [21]): -8% | Growth (SW-620 [22]): 10% | Growth (SW-620 [23]): 36% | Growth (NCI-H460 [24]): -60% | Growth (NCI-H460 [25]): -23% | Growth (NCI-H460 [26]): 11% | Growth (MOLT-4 [27]): -60% | Growth (MOLT-4 [28]): -37% | Growth (MOLT-4 [29]): -4% | Growth (OVCAR-4 [30]): -36% | Growth (OVCAR-4 [31]): -37% | Growth (OVCAR-4 [32]): 42% | Growth (DU-145 [33]): -42% | IC50 [34]: 98 nM | IC50 [35]: < 0.001 nM | IC50 [36]: < 0.001 nM | IC50 [37]: 0.06 nM | IC50 (HT-29): < 0.1 nM | Growth (MCF7 [38]): -32% | IC50 [39]: 2 nM

Binding site preference (Nucleic Acid [5]): 2.1
Compound: COc1ccc2c(c1)c(=O)c1c(NCCCN(C)CCCNc3ccc4c(=O)n(CCN(C)C)c(=O)n5c6ccc(OC)cc6c(=O)c3c45)ccc3c(=O)n(CCN(C)C)c(=O)n2c31
IC50 [2]: < 0.001 nM | IC50 (MKN-45): 0.0028 nM | Resistance index (LoVo [3]): 4.2 | IC50 (LoVo [4]): 7.6 nM | Growth (SNB-19 [6]): -48% | IC50 (HCT-116): 0.66 nM | Growth (DU-145 [7]): 3% | Growth (DU-145 [8]): 40% | Growth [9]: -91% | Growth [10]: -34% | Growth [11]: 26% | IC50 (PC-3): 1.2 nM | IC50 [12]: 76 nM | IC50 (LoVo [13]): 0.95 nM | Growth (SNB-19 [14]): 14% | Growth (SNB-19 [15]): 38% | Growth (786-0 [16]): -79% | Growth (786-0 [17]): 10% | Growth (786-0 [18]): 37% | Growth (MCF7 [19]): -3% | Growth (MCF7 [20]): 39% | Growth (SW-620 [21]): -49% | Growth (SW-620 [22]): -2% | Growth (SW-620 [23]): 30% | Growth (NCI-H460 [24]): -87% | Growth (NCI-H460 [25]): -20% | Growth (NCI-H460 [26]): 14% | Growth (MOLT-4 [27]): -62% | Growth (MOLT-4 [28]): -33% | Growth (MOLT-4 [29]): 6% | Growth (OVCAR-4 [30]): -72% | Growth (OVCAR-4 [31]): -37% | Growth (OVCAR-4 [32]): 0% | Growth (DU-145 [33]): -66% | IC50 [34]: 18 nM | IC50 [35]: 0.06 nM | IC50 [36]: 0.05 nM | IC50 [37]: 0.85 nM | IC50 (HT-29): < 0.1 nM | Growth (MCF7 [38]): -63% | IC50 [39]: 4.7 nM

Binding site preference (Nucleic Acid [1]): 0.22
Compound: COc1ccc2c(c1)c(=O)c1c(NCCN(C)C)ccc3c(=O)n(CCN(C)C)c(=O)n2c31

Second part, the molecule before the results:

Compound: CN(C)CCNc1ccc2c(=O)n(CCN(C)C)c(=O)n3c4ccc([N+](=O)[O-])cc4c(=O)c1c23
Binding site preference (Nucleic Acid [1]): 0.12

Compound: COc1cc2c(=O)c3c(NCCN(C)C)ccc4c(=O)n(CCN(C)C)c(=O)n(c2cc1OC)c43
Binding site preference (Nucleic Acid [1]): 0.12

Compound: O=C1c2c(O)ccc(O)c2C(=O)c2c(NCCNCCO)ccc(NCCNCCO)c21 [MITOXANTRONE]
IC50 [2]: 0.75 nM | IC50 (MKN-45): 12 nM | IC50 (HCT-116): 5.8 nM | IC50 (PC-3): 7 nM | IC50 (LoVo [13]): 3.3 nM | IC50 [34]: 12 nM | IC50 [35]: 0.85 nM | IC50 [36]: 6.8 nM | IC50 [37]: 110 nM | IC50 [39]: 75 nM

Reference: ChEMBL document CHEMBL1138784, “Rational design, synthesis, and biological evaluation of bis(pyrimido[5,6,1-de]acridines) and bis(pyrazolo[3,4,5-kl]acridine-5-carboxamides) as new anticancer agents” (J Med Chem, 2004)
